High-throughput results from PubChem.
Scp1 inh = Scp-1 (human) phosphatase inhibition; Q9GZU7; Recombinant Scp1, phosphopeptide, malachite green phosphate absorbance; inhibition, % at 20 µM; hit rate 0.88% among 340,000;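 active = inhibition above about 50% at 20 µM, limit read from the data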
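Material – SCP-1 phosphatase catalytic domain, residues 76-261 · Buffer or medium – Acidic Tris acetate buffer with magnesium and detergent · Also added – Phospho 17-mer peptide substrate · Compound – single 20 µM dose, 1% DMSO · Times – 45 min room-temperature reaction, 5 min colour, 30 min stabiliser · Technique – Phosphate-binding colour reagent, absorbance read at 630 nm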
DNMT1 block = blocks human DNA methyltransferase DNMT1 | DNMT1 molecular beacon, Hinp1I cleavage, fluorescence | inhibition (reported as % activation of signal), % at 10 µM | hit rate 0.83% among 360,000 | AID 588458; in the data active = inhibition above about 50%
STEP block = inhibitors of human striatal-enriched phosphatase STEP; P54829; recombinant STEP, OMFP fluorogenic substrate, fluorescence; inhibition, % at 20 µM; hit rate 0.25% among 360,000; AID 588621;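 active = inhibition at 20 µM, scaled per plate between control wells, above about 37%, limit read from the data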
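Material: STEP (striatal-enriched tyrosine phosphatase) enzyme, cell-free | Medium: 50 mM Bis-Tris pH 6.0 with 2.5 mM DTT and 0.005% Tween 20 | Read-out: Percent inhibition scaled to no-enzyme and uninhibited-enzyme controls, plate-pattern corrected | Signal: Fluorescence read at 480 nm ex / 540 nm em | Times: 20 min reaction, room temperature, in the dark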
HKDC1 inhibitor = inhibitors of human hexokinase HKDC1; hit rate 0.16% among 340,000; recombinant HKDC1, G6PDH/diaphorase resazurin coupled fluorescence; inhibition, % at 20 µM;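 active = inhibition above about 35% when tested at 20 µM, limit read from the data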
Target sequence (Q2TB90 whole entry, looked up): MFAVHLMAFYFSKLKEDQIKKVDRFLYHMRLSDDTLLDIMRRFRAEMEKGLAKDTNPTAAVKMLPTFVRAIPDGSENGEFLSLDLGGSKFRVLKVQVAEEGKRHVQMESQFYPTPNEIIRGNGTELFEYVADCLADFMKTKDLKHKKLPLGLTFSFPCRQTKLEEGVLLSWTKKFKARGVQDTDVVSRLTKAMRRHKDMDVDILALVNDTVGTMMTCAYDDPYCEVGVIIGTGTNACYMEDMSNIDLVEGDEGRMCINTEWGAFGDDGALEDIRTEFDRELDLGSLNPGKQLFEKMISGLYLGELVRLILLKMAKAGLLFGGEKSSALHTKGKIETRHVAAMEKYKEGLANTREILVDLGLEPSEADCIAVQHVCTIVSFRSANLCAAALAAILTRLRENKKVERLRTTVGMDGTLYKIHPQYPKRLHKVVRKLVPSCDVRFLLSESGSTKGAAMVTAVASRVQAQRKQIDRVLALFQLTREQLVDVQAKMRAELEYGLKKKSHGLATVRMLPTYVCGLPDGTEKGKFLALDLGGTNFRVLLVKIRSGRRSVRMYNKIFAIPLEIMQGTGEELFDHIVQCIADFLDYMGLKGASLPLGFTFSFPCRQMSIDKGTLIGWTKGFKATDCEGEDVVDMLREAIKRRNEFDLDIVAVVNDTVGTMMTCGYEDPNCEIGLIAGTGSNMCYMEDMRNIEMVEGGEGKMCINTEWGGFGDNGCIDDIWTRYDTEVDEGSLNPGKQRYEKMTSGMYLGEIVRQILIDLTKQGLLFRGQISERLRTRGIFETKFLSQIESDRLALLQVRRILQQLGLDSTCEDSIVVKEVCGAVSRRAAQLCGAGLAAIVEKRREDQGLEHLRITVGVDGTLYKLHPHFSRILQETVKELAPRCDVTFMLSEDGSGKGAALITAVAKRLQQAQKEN
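Material: recombinant HKDC1 hexokinase; Amount: HKDC1 at 5 µg/mL; Medium: Tris pH 8.0 buffer with MgCl2, Tween-20, BSA, BME; Schedule: 90 min reaction incubation at room temperature, dark; Technique: coupled resazurin fluorescence, excitation 525 nm, emission 613 nm.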
SUMO1 PPI mod = modulators of human SUMO1-mediated protein-protein interactions; hit rate 0.33% among 360,000; inhibition, % at 20 µM; SUMO1 binding to a labelled peptide, TR-FRET, 1 h; AID 602429; in the data active = inhibition above about 37%
LMPTP inh = LMPTP (human) inhibition | P24666 | recombinant LMPTP-A, OMFP fluorogenic substrate, fluorescence intensity | inhibition, % at 20 µM | hit rate 0.22% among 360,000 | AID 651560;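 active = compounds that cut the enzyme signal by at least half of the control window in the single-dose screen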
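test system = LMPTP-A | amount = 0.625 nM LMPTP-A final | reagent = fluorogenic phosphatase substrate OMFP at 400 µM final | incubation = 50 min at room temperature | benchmarks = no-enzyme low control, uninhibited high control | medium = Bis-Tris pH 6.0, DTT, detergent | signal = fluorescence intensity of OMFP turnover product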
Beacon interf DR = shows spectral interference in the DNMT1 beacon assay; shares compounds with DNMT1 block; molecular beacon fluorescence, spectral interference counter-screen; IC50, µM; 200 tested, under 10 active; AID 602382; call rule not given here
DNMT1 inh conf = DNMT1 inhibition confirmation, single concentration; hit rate 8% among 2,300; DNMT1 molecular beacon HinP1I cleavage, fluorescence; inhibition, % at 10 µM; shares compounds with DNMT1 block;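 active = average inhibition of at least 30% in the single-concentration confirmation test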
DNMT1 interf = counter-screen for DNMT1 inhibitors: spectral interference; shares compounds with DNMT1 block; AID 602387; DNMT1 molecular beacon spectral interference counterscreen, fluorescence 485/520; activation (fluorescence interference), % at 10 µM; hit rate 1% among 2,300;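 active = activation of at least 30% at 10 µM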;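 also: DNMT1 catalytic domain with a HinP1I cleavage step and a FAM/dabcyl DNA beacon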
Hits are given with their value; 0 = inactive; - = no result given. A selection: hits, their analogues and other compounds. The true share with any hit is near 1.8%.

SMILES	Scp1 inh	DNMT1 block	STEP block	HKDC1 inhibitor	SUMO1 PPI mod	LMPTP inh	DNMT1 inh conf	DNMT1 interf	others
Cc1cc([N+](=O)[O-])ccc1N	0	0	0	0	0	0	-	-
COc1cc(OC)cc(OC(=O)C2CCN(S(=O)(=O)c3ccc(OC)c(OC)c3)CC2)c1	0	0	0	0	0	0	-	-
CSCCC(NC(=O)COc1ccccc1)C(=O)N(C)Cc1c(F)cccc1Cl (centres undefined)	-	83	0	-	0	0	0	0
CCC(C(=O)NCc1ccc(F)cc1)N(Cc1ccco1)C(=O)c1snc(C(N)=O)c1N (centres undefined)	0	0	0	0	0	0	-	-
COC(=O)[C@]12CCCCC=C1N(Cc1ccco1)C(=O)[C@H](CC(=O)NCc1cccc3ccccc13)C2	-	-	-	-	0	0	-	-
Cc1ccc(C)c(S(=O)(=O)N2CCN(C(=O)/C=C/c3ccco3)CC2)c1	0	75.7	0	0	0	0	0	0
Cc1nn(-c2cccc(Cl)c2)c(Cl)c1/C=N/NC(=O)c1cccs1	0	72	0	0	0	0	0	0
O=C(O)c1ccc(C(=O)c2ccc3c(c2)C(=O)N(CCO)C3=O)cc1	0	88	0	0	0	0	0	0
CC1(C(=O)NS(=O)(=O)c2cccc(C#N)c2)CCN1C(=O)Cc1cc(F)ccc1F (centres undefined)	-	0	0	-	0	0	-	-
Cc1cc(SCC(=O)NC(=O)NCc2ccco2)nc2c(C)cccc12	0	52.8	0	0	0	0	0	0
COCCN(C(=O)c1cc2c(s1)CCC2)c1c(N)n(CC(C)C)c(=O)[nH]c1=O	0	61	0	0	0	0	0	0
Cc1ccc2c(COC(=O)CNC(=O)c3ccco3)cc(=O)oc2c1C	0	0	0	0	0	0	-	-
COc1ccc(S(=O)(=O)NC(=O)C2(C)CCN2C(=O)CC2CCCC2)cc1 (centres undefined)	-	0	0	-	0	0	-	-
CSc1nc(Sc2cccc(Cl)c2)c2ccccc2n1	0	86.8	0	0	0	0	0	0
Cc1cccc(C(O)c2ncc(-c3ccccc3F)[nH]2)c1C (centres undefined)	-	0	0	-	0	0	-	-
Cc1ccc(/C=C/C(=O)N2CCc3ccccc32)o1	52	86	0	0	0	0	0	0
O=C(O)c1cccc(CN2C(=O)c3ccccc3C2=O)c1	0	0	0	0	0	0	-	-
Fc1cc(F)c2nc(Nc3nc4cc5c(cc4s3)OCO5)sc2c1	0	71.6	0	0	83.5	0	0	0
Nc1ccc(S(=O)(=O)Nc2nccs2)cc1N=Nc1ccccc1[N+](=O)[O-]	0	77	0	0	0	0	80	0	Beacon interf DR=0
CCOc1ccc(NC(=S)NC(=O)/C=C/c2ccco2)cc1	0	0	0	0	0	0	-	-
Cc1ccc(C(=O)Nc2cccc(C(F)(F)F)c2)cc1NC(=O)c1[nH]cnc1C(N)=O	0	55.7	0	0	0	0	0	0
COc1cc2c(C#N)c(N3CCCCC3)nc(N)c2c(N)n1	0	65.4	0	0	51.5	0	0	0
CCOC(=O)c1cc(-c2cc3ccccc3o2)nc2c1c(=O)[nH]c(=O)n2CCOC	0	0	0	0	0	0	-	-
COc1ccc(Cn2c(-c3ccc(C)cc3)nc3c(c(=O)c4ccccc4n3C)c2=O)cc1	0	83	0	0	0	0	0	0
O=C(CCCN1C(=O)/C(=C\c2ccccc2)SC1=S)Nc1ccc(O)cc1C(=O)O	0	0	0	0	0	0	-	-
SMILES	Scp1 inh	DNMT1 block	STEP block	HKDC1 inhibitor	SUMO1 PPI mod	LMPTP inh	DNMT1 inh conf	DNMT1 interf	others
O=C(c1ccc(=O)oc1)N1CCCc2ccccc21	0	105	0	0	0	0	0	0
COc1ccccc1CCNC(=O)c1cc(-c2ccncc2)nc2ccc(Br)cc12	0	50	0	0	0	0	0	0
O=C(O)CN1CCN(CC(=O)O)CCN(CC(=O)O)CCN(CC(=O)O)CC1	0	0	0	0	0	0	-	-
CC(C)OCCCn1c(=N)c(C(N)=S)cc2c(=O)n3ccccc3nc21	0	64.3	0	0	0	0	0	0
O=C(c1ccc(=O)oc1)N1CCOCC1	77	103	0	0	0	0	64	0	Beacon interf DR=0
Cc1ccc(-n2cc3c(-c4cccc(Br)c4)nnc(C)c3n2)cc1	0	64	0	0	0	0	0	0
O=C1NC(=S)N/C1=C/c1ccc(Oc2ccc(C(F)(F)F)cc2[N+](=O)[O-])c(Cl)c1	0	50.8	0	0	0	0	0	0
Cn1c2ccccc2c(=O)c2c(=O)n(Cc3ccccc3)c(-c3ccc(F)cc3)nc21	0	63	0	0	0	0	0	0
CCOc1ccc(NC(=O)C(=O)NCCN2CCN(S(=O)(=O)c3ccc(C)cc3)CC2)cc1	0	0	0	0	0	0	-	-
CN(C)[C@H]1CCN([C@@H]2CS(=O)(=O)N[C@H]2COCc2ccccc2)C1	-	0	0	-	0	0	-	-
COC(=O)c1c(C)cc(O)cc1O	0	0	0	0	0	0	-	-
Cc1ccc(-c2nc(C(=O)NCCCN(C)C)cc3c2[nH]c2ccccc23)cc1	0	56.4	0	0	0	0	0	0
O=C1CC(NCC2CCCO2)C(=O)N1c1ccc(F)cc1 (centres undefined)	0	81	0	0	0	0	0	0
Cc1csc2ncc(C(=O)Nc3cccc(C(F)(F)F)c3)c(=O)n12	0	68	0	0	0	0	0	0
O=C(CSc1nc(C2CC2)nc2sc3c(c12)CCCC3)NCc1ccco1	0	0	0	0	0	0	-	-
COCCNC(=S)N1CCC2CC1c1cc(-c3ccc4c(c3)OCO4)ccc12 (centres undefined)	-	0	0	-	0	0	-	-
CCCn1cnc2c(=O)oc3ccccc3c21	0	0	0	0	0	0	-	-
CN(Cc1ccccc1)C(=O)c1ncn(Cc2ccccc2)c1C(=O)N(C)Cc1ccccc1	0	0	0	0	0	0	-	-
Oc1ccc(C[C@@H]2CNC(=S)N2CCc2cc(C(F)(F)F)cc(C(F)(F)F)c2)cc1	0	0	0	0	0	0	-	-
c1ccc2nc(N3CCCC3)c(N3CCCC3)nc2c1	0	0	0	0	0	0	-	-
CCCCc1ccc(S(=O)(=O)Nc2nnc(C)s2)cc1	0	0	0	0	0	0	-	-
COc1cc(NS(=O)(=O)c2ccc(NC(=S)NC(=O)/C=C/c3ccco3)cc2)ncn1	0	98.0	0	0	48.3	0	82.3	0	Beacon interf DR=0
